According to ChEMBL document CHEMBL1154329, “Structure and cytotoxicity of arnamial and related fungal sesquiterpene aryl esters” (J Nat Prod, 2009):
Calls of active or inactive are those of the source. The calls are words filed in the database; no cut-off is given here. Starred links: 1 amine or outer side, 2 acyl side, 3 side chain; linkers in the order of their positions; H or OH if unused. Positions of bridges follow the written chain, without caps; N, C: chain ends. Non-standard residues stand in square brackets, D forms with d. Residues, ends and D or L forms follow the SMILES beside them. Chains are numbered I, II in the order given. Actinocin(1to9) = Cc1c2oc3c(C)ccc(C(=O)[*:2])c3nc-2c(C(=O)[*:1])c(N)c1=O; NMeV = CN[C@H](C(=O)O)C(C)C; Sar = CNCC(=O)O

Tests used:
CCRF-CEM [1] = assay: Cytotoxicity against human CCRF-CEM cells after 48 hrs by MTT assay; format: functional, cell-based
Summary of the method: (§1)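 All four lines kept in RPMI 1640 with 10% FBS, 1% GlutaMAX, penicillin/streptomycin. Cells seeded at (2.5-5.0) × 10^4 per well and held overnight at 37 °C. Compounds added as 2-fold DMSO dilutions, top final concentration 100 µM, 0.5% DMSO final. Triplicates, 48 h, 37 °C, 5% CO2. MTT 1 mg/mL added for 3 h. IC50 is the mean of three replicate experiments.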

HCT-116 [2] = assay: Cytotoxicity against human HCT116 cells after 48 hrs by MTT assay; format: functional, cell-based; conditions: HCT-116, 48 h; summary of the method: as §1
Jurkat [3] = assay: Cytotoxicity against human Jurkat T cells after 48 hrs by MTT assay; format: functional, cell-based; summary of the method: as §1
MCF7 [4] = assay: Cytotoxicity against human MCF7 cells after 48 hrs by MTT assay; format: functional, cell-based; conditions: MCF7, 48 h; summary of the method: as §1
Jurkat [5] = assay: Cytotoxicity against human Jurkat T cells at <=100 uM after 48 hrs by MTT assay; format: functional, cell-based; summary of the method: as §1
HCT-116 [6] = assay: Cytotoxicity against human HCT116 cells at <=100 uM after 48 hrs by MTT assay; format: functional, cell-based; summary of the method: as §1
CCRF-CEM [7] = assay: Cytotoxicity against human CCRF-CEM cells at <=100 uM after 48 hrs by MTT assay; format: functional, cell-based; summary of the method: as §1
MCF7 [8] = assay: Cytotoxicity against human MCF7 cells at <=100 uM after 48 hrs by MTT assay; format: functional, cell-based; summary of the method: as §1
Jurkat [9] = assay: Induction of apoptosis in human Jurkat T cells assessed as increase in DNA fragmentation at 10 uM after 6 hrs by ELISA relative to control; format: functional
Summary of the method: (§2)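 Jurkat T cells at 1 × 10^6 cells/mL exposed for 6 h. DNA fragmentation measured as histone-DNA complexes by histone ELISA and expressed as fold increase over untreated cells.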

Jurkat [10] = assay: Induction of apoptosis in human Jurkat T cells assessed as activation of caspase3 at 10 uM after 6 hrs relative to control; format: functional
Summary of the method: (§3)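 Jurkat T cells at 1 × 10^6 cells/mL treated for 6 h, then centrifuged at 4 °C, washed and homogenized. Caspase-3 activity read with DEVD-AMC substrate at 200 nM. Rate of fluorescence increase normalized to Bradford protein, expressed as fold over untreated cells. Three independent experiments.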

Jurkat [11] = assay: Induction of apoptosis in human Jurkat T cells assessed as increase in DNA fragmentation at 0.33 uM after 6 hrs by ELISA relative to control; format: functional; summary of the method: as §2
Jurkat [12] = assay: Induction of apoptosis in human Jurkat T cells assessed as activation of caspase3 at 0.3 uM after 6 hrs relative to control; format: functional; summary of the method: as §3

| SMILES | IC50 (CCRF-CEM [1]) [µM] | IC50 (HCT-116 [2]) [µM] | IC50 (Jurkat [3]) [µM] | IC50 (MCF7 [4]) [µM] | Activity (Jurkat [5]) | Activity (HCT-116 [6]) | Activity (CCRF-CEM [7]) | Activity (MCF7 [8]) | also measured |
| --- | --- | --- | --- | --- | --- | --- | --- | --- | --- |
| COc1cc(O)c(C(=O)O[C@@H]2C[C@]3(C)[C@H]4[C@@H](O)C(C)(C)C[C@@]4(O)C=C(C=O)[C@]23O)c(C)c1Cl [MELLEDONAL C] | 14.8 | > 100 | 58.8 | > 100 | – | – | – | – | – |
| Cc1cc(O)cc(O)c1C(=O)O[C@@H]1C[C@]2(C)[C@H]3[C@@H](O)C(C)(C)C[C@@]3(O)C=C(CO)[C@]12O | – | – | – | – | inactive | inactive | inactive | inactive | – |
| Cc1cc(O)cc(O)c1C(=O)O[C@@H]1C[C@]2(C)[C@H]3[C@@H](O)C(C)(C)C[C@@]3(O)C=C(C=O)[C@]12O | – | – | – | – | inactive | inactive | inactive | inactive | – |
| COc1cc(O)c(C(=O)O[C@@H]2C[C@]3(C)[C@H]4[C@@H](O)C(C)(C)C[C@@]4(O)C=C(CO)[C@]23O)c(C)c1Cl [MELLEOLIDE D] | 61.7 | > 100 | > 100 | > 100 | – | – | – | – | – |
| COc1cc(C)c(C(=O)O)c(O)c1 | – | – | – | – | inactive | inactive | inactive | inactive | – |
| COc1cc(O)c(C(=O)O[C@@H]2C[C@@]3(C)C2=C(C=O)[C@@H](O)[C@@H]2CC(C)(C)C[C@@H]23)c(C)c1Cl [ARNAMIAL] | 8.91 | 10.7 | 3.93 | 15.4 | – | – | – | – | fold change (FC) (Jurkat [9]): 4.5; fold change (FC) (Jurkat [10]): 18.1 |
| Cc1c2oc3c(C)ccc(C(=O)N[C@@H]4C(=O)N[C@H](C(C)C)C(=O)N5CCC[C@H]5C(=O)N(C)CC(=O)N(C)[C@@H](C(C)C)C(=O)O[C@@H]4C)c3nc-2c(C(=O)N[C@@H]2C(=O)N[C@H](C(C)C)C(=O)N3CCC[C@H]3C(=O)N(C)CC(=O)N(C)[C@@H](C(C)C)C(=O)O[C@@H]2C)c(N)c1=O [DACTINOMYCIN] (I: T[dV]P[Sar][NMeV] / II: T[dV]P[Sar][NMeV]; ester I:1-I:C, II:1-II:C; linker I:N-II:N via Actinocin(1to9)) | – | – | – | – | – | – | – | – | fold change (FC) (Jurkat [11]): 4.3; fold change (FC) (Jurkat [12]): 5.7 |
| COc1cc(C)c(C(=O)O[C@@H]2C[C@]3(C)[C@H]4[C@@H](O)C(C)(C)C[C@@]4(O)C=C(CO)[C@]23O)c(O)c1 | – | – | – | – | inactive | inactive | inactive | inactive | – |
| Cc1cc(O)cc(O)c1C(=O)O | – | – | – | – | inactive | inactive | inactive | inactive | – |
| Cc1cc(O)cc(O)c1C(=O)O[C@@H]1C[C@]2(C)[C@@H]3[C@H](C=C(C=O)[C@]12O)CC(C)(C)[C@@H]3O | 63.2 | > 100 | 86.2 | > 100 | – | – | – | – | – |
